Screening results (PubChem)
Exocytosis inh: blocks lytic granule exocytosis; AID 651702; actives 0.66% (n = 360,000); inhibition, % at 10 µM; TALL-104 LAMP-1 surface exposure, flow cytometry; cells stimulated with thapsigargin and PMA;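 active means inhibition above about 55%, limit read from the data; inconclusive means no clear call, values can overlap the other calls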
Myeloid diff 2: myeloid differentiation induction | AID 624256 | ER-HoxA9 myeloid progenitors, lysozyme-GFP differentiation, flow cytometry | calls only at 10 µM | actives 1% (n = 360,000);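 active means normalized GFP-positive differentiation at or above the plate's own cutoff, the solvent-only control mean plus 3 SD; inconclusive means no clear call, values can overlap the other calls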;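 further: cells exposed to compound for four days before flow analysis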
MC4R antag cAMP: human MC4R antagonism in cAMP assay. actives 0.48% (n = 360,000). MC4R-expressing cells, MTII-stimulated cAMP, LANCE TR-FRET. inhibition, % at 6.5 µM;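 active means inhibition above its plate's cutoff, the mean of tested wells on that plate plus 3 SD, cut at about 29% in these data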;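 further: 0% = Melanotan II alone and 100% = Melanotan II plus saturating MCL0020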
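Material: U2OS-MC4R stable cell line | Reagent: Melanotan II challenge after compound preincubation | Doses: One concentration, 6.5 µM nominal | Incubation: 30-min compound preincubation, 1-h Melanotan II challenge, 1-h detection, room temperature | Signal: TR-FRET cAMP assay | Replicates: One well per compound, no replicates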
EBI2 antag: blocks human EBI2 receptor beta-arrestin signaling. inhibition, % at 5 µM. EBI2 beta-arrestin recruitment, luminescence, 7a,25-OHC stimulated. actives 0.81% (n = 360,000). P32249; in the data active means inhibition above about 38%;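 further: enzyme fragment complementation signal reports receptor beta-arrestin coupling in cells; 0% = agonist plus DMSO wells and 100% = wells without agonist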
Target sequence (P32249 whole entry, looked up, the tested form may be a part): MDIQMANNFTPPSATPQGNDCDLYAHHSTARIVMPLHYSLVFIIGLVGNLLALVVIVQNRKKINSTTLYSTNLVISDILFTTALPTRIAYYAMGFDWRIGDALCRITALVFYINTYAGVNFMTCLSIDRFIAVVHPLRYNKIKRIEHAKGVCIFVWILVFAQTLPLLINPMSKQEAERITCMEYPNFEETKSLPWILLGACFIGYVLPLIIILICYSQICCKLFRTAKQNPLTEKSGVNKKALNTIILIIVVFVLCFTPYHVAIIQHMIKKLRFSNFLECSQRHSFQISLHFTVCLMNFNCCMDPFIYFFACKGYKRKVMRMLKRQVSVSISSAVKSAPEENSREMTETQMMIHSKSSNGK
MC4R ag barr: activates human MC4R beta-arrestin recruitment; actives 0.98% (n = 360,000); activation, % at 8.9 µM; P32245; U2OS MC4R beta-arrestin complementation, luminescence; percent of melanotan II response, DMSO zero; AID 540308;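 active means activation above a per-plate cutoff, the mean activation of sample wells on that plate plus 3 SD, cut at about 8% in these data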
Starred values were filed as active, the others as inactive; i = inactive; ? = inconclusive; / = no result given; + = active, no number. Rows were chosen to be rich in hits. Some 3.7% of all compounds tested hit in one or more screens of this group.

SMILES	Exocytosis inh	Myeloid diff 2	MC4R antag cAMP	EBI2 antag	MC4R ag barr
O=c1cc(-c2cccc(F)c2)oc2ccccc12	8.4	i	9.9	5.1	0.1
CN(C)c1ccc(/C=C/c2nc3ccccc3s2)cc1	0.3	+	10.1	14.3	0.8
Cc1ccc(OCc2ccccc2C)c([N+](=O)[O-])n1	-6.6	+	-3.2	2.1	-0.2
CCc1ccc(-c2cc(C(F)(F)F)n3nc(C(=O)Nc4c(C)nn(Cc5ccccc5Cl)c4C)cc3n2)s1	2.6	i	3.3	18.2	-2.2
CN(C)c1ncnc2c1ncn2[C@H]1CN(C2CCCC2)C[C@@H](CO)O1	29.1	i	-1.2	-13.6	-2.2
CCc1ccc(S(=O)(=O)/N=C2\C=C(Nc3ccc(O)cc3)C(=O)c3ccccc32)cc1	86.4*	?	-24.5	8.7	1.4
CC1(C)OC(=O)C2=C(C[C@@H](CCc3ccccc3)O[C@H]2CCc2cccc(Cl)c2)O1	-0.9	i	/	10.6	/
COC(=O)c1sccc1NC(=O)c1ccc(C)cc1	-13.5	i	13.6	12.1	3.9
CCOC(=O)C1=C(CSc2nccn2C)NC(=O)NC1c1cc(C)ccc1C (stereo not drawn)	-2.7	i	-4.9	5.4	1.9
CC1CN(c2nc3ccccc3nc2SCC(=O)Nc2cccc(C(F)(F)F)c2)CC(C)O1 (stereo not drawn)	-0.1	+	6.5	-2.4	3.2
Cc1ccc(S(=O)(=O)CCSc2nc(C)cc(C(F)(F)F)c2C#N)cc1	2.2	+	-2.0	-19.2	0.3
Cn1c(=O)c(NCCc2ccccc2)c2c3c(cccc31)C(=O)c1ccccc1-2	-2.6	+	2.4	15.9	-0.9
O=S(=O)(Nc1ccc2ccccc2n1)c1ccc2c(c1)CCO2	-2.4	i	3.3	1.8	0.7
Cc1cnc(C(=O)OCC(=O)c2ccccc2)cn1	9.3	i	3.4	8.7	-1.9
O=C(Nc1ccc(Cl)c(S(=O)(=O)N2CCOCC2)c1)c1ccc(OCC2CCCO2)cc1 (stereo not drawn)	94.1*	i	7.0	-15.7	0.6
COC(=O)[C@@H](NC(=O)NCc1cccs1)C(C)C	-0.8	i	6.9	0.6	-1.8
N#Cc1ccc(-c2cn3c(n2)SCC3)cc1	4.8	i	13.5	-3.3	-0.6
Cc1cc(-c2ccccc2)nc(N/N=C/c2ccc(O)cc2)n1	1.1	i	9.6	9.2	-1.4
CSc1ccccc1OCc1cc(C(=O)NCCc2nc(C)cc(C)n2)no1	6.3	i	7.0	-2.3	-1.5
Cc1ccc(S(=O)(=O)N(C)C)cc1NC(=S)N1CCN(Cc2ccc3c(c2)OCO3)CC1	-2.5	+	1.2	-4.6	-2.7
CC(C)CN(C(=O)COC(=O)CCSc1ccc(Cl)cc1)c1c(N)n(Cc2ccccc2)c(=O)[nH]c1=O	11.8	i	11.2	6.0	3.3
O=C(Cc1ccccc1[N+](=O)[O-])NCCC1=CCCCC1	0.5	+	3.9	-3.2	-0.6
CCN(CC)c1ccc2c(-c3ccc(S(=O)(=O)O)cc3S(=O)(=O)[O-])c3ccc(=[N+](CC)CC)cc-3oc2c1	8.0	i	50.3*	-7.4	-3.8
CC(=O)NC1(NC(C)=O)CCN(C)CC1	-0.3	i	6.6	-8.4	-1.0
C(=N\Nc1nc2ccccc2[nH]1)/c1ccc2ncccc2c1	16.3	+	-8.2	-0.2	4.8
SMILES	Exocytosis inh	Myeloid diff 2	MC4R antag cAMP	EBI2 antag	MC4R ag barr
CCCCN(C(C)=O)c1c(CC)nc2ccc(C(=O)NCCOc3ccc(OC)cc3)cn12	-3.7	i	7.0	28.4	0.1
CC1(C(=O)NS(=O)(=O)c2ccccc2OC(F)(F)F)CCN1C(=O)Cc1ccccc1 (stereo not drawn)	7.9	i	6.0	0.7	-0.5
O=C(CN1C(=O)COc2ccc(Cl)cc21)Nc1ccc2c(c1)OCCO2	-1.7	+	-0.7	-4.9	3.9
CC(C)(C)n1ncc2c(=O)n(Cc3ccc(Cl)c(Cl)c3)cnc21	1.8	+	6.5	1.6	-1.9
Nc1[nH]c(C(=O)c2ccccc2)c(-c2ccc(Cl)cc2Cl)c1C(=O)NCCc1c[nH]c2ccccc12	11.5	i	/	9.8	/
COc1cc(C(=O)N2CCC2(C)C(=O)O)cc(OC)c1OC (stereo not drawn)	6.0	i	2.3	-6.9	-2.5
COc1ccc(CNC(=O)C2CCN(S(=O)(=O)N3CCCCC3)CC2)c(OC)c1	-0.4	i	5.2	-7.2	-0.6
Cc1ccc(/C=N/NC(=O)CCCOc2ccc(Cl)cc2Cl)cc1[N+](=O)[O-]	4.5	i	5.6	15.5	9.0*
Cc1cc2c(cc1C)NC(CC(=O)NCc1ccccc1)C(=O)N2 (stereo not drawn)	0.4	+	13.1	-2.0	-0.3
CCn1c(SCC(=O)c2c[nH]c3ccccc23)nc2cc(S(=O)(=O)N3CCOCC3)ccc21	-2.7	+	3.2	10.7	2.1
CCc1ccc(OCc2cccc(C(=O)N/N=C\c3cnn(C)c3C)c2)cc1	-1.0	+	-0.5	-0.3	1.7
O=C1CCCCC(=O)N(c2ccccc2)c2ccccc21	-1.6	+	-3.3	8.6	5.4
COc1cc(NC(=O)CCNC(=O)Cn2cnc3sc4c(c3c2=O)CCCC4)cc(OC)c1OC	-1.7	+	-3.2	-7.5	-0.5
CN(C)S(=O)(=O)c1cccc(NC(=O)c2ccc(OC(F)(F)F)cc2)c1	10.4	i	1.5	3.1	-0.4
COc1ccc(CCNC(=O)CN(c2ccc(OC)c(OC)c2)S(=O)(=O)c2ccc(C)cc2)cc1	23.1	+	12.3	2.1	0.3
COc1ccc(C(=O)N2CCN(c3ccccc3OC)CC2)cc1	0.7	i	-2.2	12.1	0.3
C=CCOC(=O)C1=C[C@H](C(C)(C)C)[C@@H](CCCO)[C@H](OCC)O1	69.4*	i	10.8	-2.7	2.6
Cc1ccccc1C[n+]1cccc2ccccc21	-4.5	?	0.6	-1.0	-2.4
CN=C1c2cc3cc(OC)ccc3n2CCN1C	5.8	+	-3.4	8.4	0.0
COc1cccc(/C=N\NS(=O)(=O)c2ccccc2)c1OC	0.6	i	-5.9	-12.1	-2.6
CCc1ccccc1NC(=O)NNC(=O)CCc1ccc(OC)cc1	2.1	i	3.1	2.2	-0.9
CS(=O)(=O)c1ccc(C(=O)OC2CCOC2=O)cc1[N+](=O)[O-] (stereo not drawn)	-5.1	i	31.5*	3.2	-2.7
COCCCNCCCOc1ccc(Cl)cc1C(C)(C)C	3.7	i	-2.3	-2.5	10.1*
C[C@@H]1CN([C@@H](C)CO)C(=O)CCCn2nncc2CO[C@H]1CN(C)C(=O)c1ccncc1	1.5	i	7.2	2.5	-1.4
